# Shown are actives, neighbours in structure and some others; about 1.3% of the full set was active somewhere.
# Xi reactivation: activators of inactive X chromosome reactivation, primary screen, imaging, XiGFP fibroblasts, GFP high-content imaging, set 2. XiGFP mouse fibroblasts, % GFP-positive cells imaging, 3 d; cells co-treated with 5-aza-dC sensitizer; scaled so ellipticine positive control = 100%. activation, % at 7.58 µM. 0.055% of 360,000 active. AID 743238, 2013;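 active = mean normalized replicate activation at least 10% and every replicate at or above 10%; inconclusive = only one of the two criteria met; inactive = mean below 10% and not all replicates reach 10%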
#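 Assay system: SV40-immortalized XiGFP fibroblast cells, line 68-5-11; buffer or medium: DMEM plus 5-aza-dC sensitizer; compound: one concentration, pinned; timing: compounds 3 days, fix/stain 15 min at room temperature; benchmarks: positive control ellipticine, 6 µM final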
# S100A4 MyoIIA: inhibitors of S100A4-myosin IIA peptide binding, primary screen, biochemical, fluorescence polarization, TAMRA-MyoIIA peptide; Protein S100-A4 (Homo sapiens), P26447; inhibition, % at 10.7 µM; 0.14% of 360,000 active;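 active = mean inhibition of at least 70% across replicates, with every replicate also reaching that level; inconclusive = mean inhibition reaches 70% but some replicates fall short; inactive = mean inhibition below 70%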
#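 Test system – S100A4 monomer (human) · Compound – single-point compound testing · Schedule – 5 min incubation before reading · Probe or stimulus – TAMRA-labelled myosin IIA heavy-chain peptide probe, 5 nM · Benchmarks – neutral control DMSO, positive control TFP · Medium – Calcium-containing HEPES buffer, pH 7.2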
# AF4-AF9 inh: inhibitors of AF4 peptide binding to AF9, primary screen, biochemical, AlphaScreen, biotin-AF4 peptide, FLAG-AF9, single point. Protein AF-9 (Homo sapiens), P42568. inhibition, % at 10 µM. 0.47% of 350,000 active. AID 651704, 2012;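 active = every replicate reaching a set inhibition limit, whatever the replicate mean, cut at about 25% in these data; inconclusive = mean inhibition reaches that limit but some replicates miss it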
# RAD54 branch: inhibitors of human RAD54 branch migration, primary screen, biochemical, fluorescence, single point | AID 602329, 2012 | 0.14% of 360,000 active | RAD54 Holliday junction branch migration, FAM/BHQ fluorescence | inhibition, % at 10.4 µM | DNA repair and recombination protein RAD54-like (Homo sapiens), Q92698;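 active = mean normalized replicate activity at least 40 and at least half of replicates scoring 40 or more; inconclusive = only one of the two criteria met; inactive = mean below 40 and under half of replicates reaching 40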;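 also: inhibitors cause a drop in the FAM fluorescence signal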
# Target sequence (Q92698 whole entry, looked up): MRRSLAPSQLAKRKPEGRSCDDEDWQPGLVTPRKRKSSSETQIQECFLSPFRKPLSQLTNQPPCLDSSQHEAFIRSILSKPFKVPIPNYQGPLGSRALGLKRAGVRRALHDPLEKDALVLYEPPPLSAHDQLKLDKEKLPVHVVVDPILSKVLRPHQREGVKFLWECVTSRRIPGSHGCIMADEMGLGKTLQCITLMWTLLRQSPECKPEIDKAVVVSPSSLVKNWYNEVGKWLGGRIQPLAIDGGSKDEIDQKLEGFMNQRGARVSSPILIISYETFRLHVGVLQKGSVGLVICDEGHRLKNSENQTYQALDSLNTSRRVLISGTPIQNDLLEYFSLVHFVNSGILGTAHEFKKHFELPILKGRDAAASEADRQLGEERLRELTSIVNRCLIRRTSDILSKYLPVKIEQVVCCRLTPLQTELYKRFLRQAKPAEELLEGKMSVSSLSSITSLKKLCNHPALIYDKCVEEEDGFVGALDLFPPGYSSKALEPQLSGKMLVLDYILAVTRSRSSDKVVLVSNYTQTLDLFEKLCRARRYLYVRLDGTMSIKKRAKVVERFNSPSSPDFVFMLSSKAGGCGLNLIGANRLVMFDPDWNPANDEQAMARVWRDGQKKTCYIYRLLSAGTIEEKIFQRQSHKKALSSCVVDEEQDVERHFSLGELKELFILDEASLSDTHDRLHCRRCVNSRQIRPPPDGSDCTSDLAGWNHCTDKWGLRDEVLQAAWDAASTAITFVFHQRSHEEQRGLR
# CASP6 VEID inh: human caspase-6 inhibitors, primary screen, biochemical, VEID-R110 fluorescence, single point, set 2. P55212. purified caspase-6, Z-VEID-R110 cleavage fluorescence. inhibition, % at 12.5 µM. 0.53% of 350,000 active. AID 686996, 2013;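 active = mean inhibition across replicates at least about 35%, with every replicate also reaching that limit, limit read from the data; inconclusive = only one of the two criteria met; inactive = neither criterion met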
# RAD52 inh: RAD52 DNA annealing inhibitors, primary screen, biochemical, FRET, single point, set 2. DNA repair protein RAD52 homolog (Homo sapiens), P43351. recombinant RAD52 DNA annealing, FRET fluorescence. inhibition, % at 18.7 µM. 0.46% of 360,000 active. AID 651710, 2012;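 active = every replicate showing at least 50% inhibition; inconclusive = mean inhibition at least 50% but not in every replicate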
# RAD52 DNA ctr: DNA-binding compounds via dye displacement, dose response, artefact control for RAD52 inhibitor project, biochemical, fluorescence polarization, cherry-pick; 8% of 1,000 active; shares compounds with RAD52 inh; AC50, µM; AID 652128, 2013; Salmon sperm DNA/acridine orange FP displacement;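 active = fitted half-maximal concentration for signal loss at or below twice the highest dose tested, in every separate run, actives reach about 64 µM in these data; inconclusive = runs disagree, or flat partial signal loss, or poor fit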
# Numbers stand for hits; n = inactive; u = inconclusive; x = no result given.
SMILES,Xi reactivation,S100A4 MyoIIA,AF4-AF9 inh,RAD54 branch,CASP6 VEID inh,RAD52 inh,RAD52 DNA ctr
NCCCC[C@H]1CN=C(N)N1CCC12CC3CC(CC(C3)C1)C2,n,n,n,n,n,57,n
CN(C)CCCNc1ccc(-c2n[nH]c(=O)c3ccccc23)cc1[N+](=O)[O-],n,n,n,n,n,66.4,n
C[C@H](CO)N1C[C@H](C)[C@H](CN(C)C)Oc2c(NC(=O)Nc3cccc4ccccc34)cccc2C1=O,n,u,n,x,n,n,x
Cc1cc(N)ccc1NC(=O)CN1CCCC1,n,n,n,n,n,100.7,n
COc1ccc2c3c(n(C)c2c1)[C@H](CO)NCC31CCN(CC2CCCC2)CC1,n,n,n,x,n,n,x
Fc1ccc2c(c1)Sc1ccc(Cl)cc1CC2N1CCN(CCC2OCCO2)CC1 (stereo not given),n,n,n,x,n,81,n
OCCCNc1c2ccccc2nc2ccccc12,n,n,n,96.7,n,94.8,52.8µM
COc1cccc(CNCCSc2nnnn2C)c1OC,x,n,n,n,n,103,n
OC[C@H]1Nc2ccc(-c3ccccc3)cc2[C@@H]2[C@H]1CCN2Cc1ccccc1F,n,n,n,n,n,n,x
NCCCCc1ccc2ccc3cccc4ccc1c2c34,n,n,n,n,n,52.7,n
CN(C)CC/C=C1\c2ccccc2Sc2ccc(Cl)cc21,n,n,n,n,n,n,x
CCN(Cc1ccncc1)Cc1ccc(OC)cc1OC,n,n,n,n,n,99.0,n
CSc1ccc2c(c1)N(CCC1CCCCN1C)c1ccccc1S2 (stereo not given),n,n,38.5,n,n,51.1,n
COc1cc(/C=C2\SC(=Nc3ccccc3)NC2=O)cc(Cl)c1O,n,n,n,n,n,n,x
O=C(NCc1cccnc1)C1CC(c2ccccc2Cl)=NO1 (stereo not given),n,n,n,n,n,n,x
COc1ccc(-c2nc(CN3CCN(c4cc(C)nc(C)c4)CC3)c(C)o2)c2ccccc12,n,n,26,n,n,82,n
OC[C@@H]1CN(Cc2ccc3c(c2)OCO3)C[C@H](n2cnc3c(N4CCCC4)ncnc32)O1,n,n,n,n,n,86.0,n
Cc1cccc(-c2ccc(C3[C@H]4CNC[C@@H]3N4C(=O)Nc3ccc(F)cc3)cc2)c1 (stereo not given in full),n,n,n,x,n,n,x
CO[C@H]1CN(C)C(=O)c2ccc(NC(=O)c3ccc(F)cc3)cc2OC[C@@H](C)N(C(=O)CC2CC2)C[C@H]1C,n,n,n,n,n,n,x
COc1ccc2c(c1)c[n+](C)c1c3cc(OC)c(OC)cc3ccc21,n,n,n,x,n,108.9,36.2µM
CC(=O)N(C)C[C@H]1Oc2ccc(N(C)C)cc2CC(=O)N(C)C[C@H]1C,n,x,x,x,x,x,x
CCCC(=O)Nc1ccc2c(c1)OC[C@H](C)N(Cc1ccc(-c3ccccn3)cc1)C[C@H](C)[C@H](OC)CN(C)C2=O,n,n,n,n,n,n,x
CC(=O)N1[C@@H]2c3ccc(C4=CCCC4)c(=O)n3C[C@H]1[C@H](CO)[C@H]2C(=O)NCC1CC1,n,n,n,x,n,n,x
COc1cc2c(oc(=O)c3cc(C)cc(OC)c32)c2c(C3OC(C)C(O)C(C)(O)C3O)ccc(O)c12 (stereo not given),n,n,n,x,n,73,n
CC(C)NC(=O)N1CC(c2ccccc2)C(c2ccc(Cl)cc2)=N1 (stereo not given),n,n,n,n,n,97.5,n
SMILES,Xi reactivation,S100A4 MyoIIA,AF4-AF9 inh,RAD54 branch,CASP6 VEID inh,RAD52 inh,RAD52 DNA ctr
O=C(c1ccc(Cn2c(=S)[nH]c3ccc(N4CCOCC4)cc3c2=O)cc1)N1CCC(N2CCCCC2)CC1,n,n,n,x,n,87.2,n
CCc1ccc2nc(N=C(N)N)nc(C)c2c1,n,n,n,x,n,51,n
C[C@@H]1CN(C)C(=O)c2cccc(N(C)C)c2O[C@@H]1CN(C)C(=O)OC(C)(C)C,n,x,x,x,x,x,x
CC(C)N1CCc2c(sc(NC(=O)c3cc4cc([N+](=O)[O-])ccc4s3)c2C(N)=O)C1,65,n,n,n,n,56,n
Nc1ccc(NC(=O)CCN2CCOCC2)cc1,n,n,n,n,n,60,n
COc1cc2c[n+](C)c3c4ccccc4ccc3c2cc1OC,n,n,n,x,n,104.4,u
CSc1ccc(C(=O)C2CCCN(C(=O)c3ccc4c(c3)OCO4)C2)cc1 (stereo not given),n,n,n,n,n,n,x
Cc1c(CCOC(=O)c2cc([N+](=O)[O-])cc([N+](=O)[O-])c2)sc[n+]1CC(=O)c1ccc(Br)cc1,n,n,n,x,n,94,n
Cc1nc2ccc3nc(NC(=O)c4ccc5c(c4)OCCO5)sc3c2s1,x,x,x,n,x,x,x
CCc1nc2ccc(C(=O)Nc3cc(-c4ccccc4)ccc3OC)cn2c1N(CCN(C)C)CC1CC1,n,n,30,n,n,63,n
COCCNc1nc(NCc2cccc(OC)c2)c2sc(-c3ccccc3)cc2n1,n,n,n,n,n,80,n
CNC12CCc3cc(OC)c(OC)c(c31)-c1cc3c(cc1C2)OCO3 (stereo not given),x,n,x,x,n,53.8,n
CCOC(=O)c1c(C)oc2c1c(C=NCC1CCCO1)c(O)c1ccccc12 (stereo not given),x,x,x,n,x,x,x
C[C@@H]1CN([C@@H](C)CO)C(=O)c2cc(C3=CCCC3)cnc2O[C@H]1CN(C)Cc1ccc(F)cc1,n,n,n,n,n,n,x
CC(=NNC(=S)N1CCN(c2ccccn2)CC1)c1ccccn1,n,n,n,x,n,n,x
CC(C)(c1ccccc1)c1ccc(OCCCN2CCNCC2)cc1,n,n,n,x,n,57,n
COc1ccc(N)cc1NC(=O)CN1CCCC1,n,n,n,n,n,79.4,n
OC(c1ccccc1)(c1ccccc1)C1CCN(CCCOc2ccccc2Cl)CC1,n,n,n,x,n,55,n
COc1ccc(CN(C)C[C@H]2OCCCC[C@@H](C)Oc3ccc(NS(=O)(=O)c4ccc(F)cc4)cc3C(=O)N([C@@H](C)CO)C[C@H]2C)cc1,n,n,n,n,n,n,x

# High-throughput results: PubChem, Broad Institute
